Results: ChEMBL document CHEMBL1145082 (J Med Chem, 2003)
pIC50: −log10 of the molar value. One block for each compound: values may come before it.

Key:
[1] = target: Glycogen synthase kinase-3 beta (Homo sapiens) (UniProt P49841); assay: Inhibition of Glycogen synthase kinase-3beta (GSK3-beta) at 1 uM; details: Oryctolagus cuniculus
[2] = target: Protein kinase C gamma type (Homo sapiens, UniProt P05129); assay: Inhibition of Protein kinase C gamma (PKC-gamma)
In short: (§1)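 Recombinant human PKCα, PKCγ or PKCβII (5–10 mU) phosphorylating histone H1 (0.1 mg/mL) with 33P-ATP, total ATP 10 µM. Buffer 50 mM Hepes pH 7.4 with Triton X-100, CaCl2, Mg acetate, phosphatidylserine and diacylglycerol. Run 40 min at room temperature, stopped with phosphoric acid, then P30 filter counting. IC50 from 6–10 concentrations; ≥3 experiments in duplicate; ± SEM.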

[3] = target: Cyclin-dependent kinase 1 (Homo sapiens, UniProt P06493); assay: Inhibition of Cyclin-dependent kinase 1
In short: (§2)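 Reaction started with 30–150 ng kinase, run 1 h at 30 °C. Peptides captured on streptavidin plates and counted. IC50 from 6–10 concentrations; ≥3 experiments in duplicate; ± SEM.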

[4] = Inhibition of Vascular endothelial growth factor receptor 2; set-up: species or system Homo sapiens; in short: as §2
[5] = Inhibition of Casein Kinase I; set-up: species or system Rattus norvegicus; in short: as §2
[6] = target: Cyclin-dependent kinase 2 (Homo sapiens, UniProt P24941); assay: Inhibition of Cyclin-dependent kinase 2 (CDK2); in short: as §2
[7] = target: Protein kinase C beta type (Homo sapiens, UniProt P05771); assay: Inhibition of Protein kinase C beta 2
In short: as §1, with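 “counting.” for “counting. IC50 from 6–10 concentrations; ≥3 experiments in duplicate; ± SEM.”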

CaM kinase II = CaM kinase II (Homo sapiens, UniProt Q13557+Q13555+Q13554+Q9UQM7); assay: Inhibition of Calcium/calmodulin-dependent protein kinase II; format: protein assay, Rattus norvegicus
[8] = target: Protein kinase C alpha type (Homo sapiens, UniProt P17252); assay: Inhibition of Protein kinase C alpha
In short: as §1, with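 “counting.” for “counting. IC50 from 6–10 concentrations; ≥3 experiments in duplicate; ± SEM.”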

[9] = Inhibitory activity against Protein kinase A was determined
[10] = target: Protein kinase C theta type (Homo sapiens, UniProt Q04759); assay: Inhibition of Protein kinase C theta
In short: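 Recombinant human PKCθ (5–10 mU) with histone H1 (0.1 mg/mL) and 33P-ATP, total ATP 10 µM, in 8 mM MOPS pH 7.0, 0.2 mM EDTA, 10 mM Mg acetate. Run 40 min at room temperature, stopped with phosphoric acid, then P30 filter counting. IC50 from 6–10 concentrations; ≥3 experiments in duplicate; ± SEM.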

Chain of Glycogen synthase kinase-3 beta (Homo sapiens) (P49841 whole entry, looked up): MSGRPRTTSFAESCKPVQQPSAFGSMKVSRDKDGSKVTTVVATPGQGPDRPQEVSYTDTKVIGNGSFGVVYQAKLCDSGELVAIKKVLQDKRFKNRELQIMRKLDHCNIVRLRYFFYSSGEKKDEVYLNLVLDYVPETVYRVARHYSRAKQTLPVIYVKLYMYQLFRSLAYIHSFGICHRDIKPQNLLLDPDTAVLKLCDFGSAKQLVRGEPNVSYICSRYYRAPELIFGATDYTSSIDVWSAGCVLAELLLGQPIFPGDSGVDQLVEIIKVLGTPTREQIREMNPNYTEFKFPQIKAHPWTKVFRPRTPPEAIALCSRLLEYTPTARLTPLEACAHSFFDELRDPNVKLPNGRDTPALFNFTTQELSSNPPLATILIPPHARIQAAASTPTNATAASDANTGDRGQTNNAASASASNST
Chain of Cyclin-dependent kinase 1 (P06493 whole entry): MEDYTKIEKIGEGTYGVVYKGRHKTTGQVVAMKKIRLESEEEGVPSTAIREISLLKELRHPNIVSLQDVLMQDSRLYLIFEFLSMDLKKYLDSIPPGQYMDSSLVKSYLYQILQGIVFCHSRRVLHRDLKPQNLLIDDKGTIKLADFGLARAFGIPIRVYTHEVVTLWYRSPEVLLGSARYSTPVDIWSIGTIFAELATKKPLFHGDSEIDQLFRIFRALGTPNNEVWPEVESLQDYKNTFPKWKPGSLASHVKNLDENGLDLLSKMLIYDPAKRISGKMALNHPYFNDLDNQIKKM
Chain of Protein kinase C beta type (P05771 whole entry): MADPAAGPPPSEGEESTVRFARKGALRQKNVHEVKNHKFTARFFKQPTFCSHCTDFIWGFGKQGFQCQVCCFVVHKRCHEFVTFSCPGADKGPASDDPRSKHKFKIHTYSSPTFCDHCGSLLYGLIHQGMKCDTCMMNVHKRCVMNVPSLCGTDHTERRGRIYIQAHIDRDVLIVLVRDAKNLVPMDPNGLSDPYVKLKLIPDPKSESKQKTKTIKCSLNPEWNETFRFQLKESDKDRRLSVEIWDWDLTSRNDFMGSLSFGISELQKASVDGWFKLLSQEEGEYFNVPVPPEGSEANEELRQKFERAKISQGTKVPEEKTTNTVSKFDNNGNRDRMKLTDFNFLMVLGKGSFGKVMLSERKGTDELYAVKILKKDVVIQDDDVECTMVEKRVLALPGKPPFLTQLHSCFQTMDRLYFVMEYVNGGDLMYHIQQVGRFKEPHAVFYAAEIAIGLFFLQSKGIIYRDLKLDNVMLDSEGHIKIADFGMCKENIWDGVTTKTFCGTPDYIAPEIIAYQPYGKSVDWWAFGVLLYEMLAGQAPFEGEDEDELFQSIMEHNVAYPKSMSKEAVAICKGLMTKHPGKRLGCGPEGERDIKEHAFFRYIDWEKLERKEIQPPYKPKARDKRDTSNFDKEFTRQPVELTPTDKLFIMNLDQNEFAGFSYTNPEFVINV
Chain of Protein kinase C theta type (Q04759 whole entry): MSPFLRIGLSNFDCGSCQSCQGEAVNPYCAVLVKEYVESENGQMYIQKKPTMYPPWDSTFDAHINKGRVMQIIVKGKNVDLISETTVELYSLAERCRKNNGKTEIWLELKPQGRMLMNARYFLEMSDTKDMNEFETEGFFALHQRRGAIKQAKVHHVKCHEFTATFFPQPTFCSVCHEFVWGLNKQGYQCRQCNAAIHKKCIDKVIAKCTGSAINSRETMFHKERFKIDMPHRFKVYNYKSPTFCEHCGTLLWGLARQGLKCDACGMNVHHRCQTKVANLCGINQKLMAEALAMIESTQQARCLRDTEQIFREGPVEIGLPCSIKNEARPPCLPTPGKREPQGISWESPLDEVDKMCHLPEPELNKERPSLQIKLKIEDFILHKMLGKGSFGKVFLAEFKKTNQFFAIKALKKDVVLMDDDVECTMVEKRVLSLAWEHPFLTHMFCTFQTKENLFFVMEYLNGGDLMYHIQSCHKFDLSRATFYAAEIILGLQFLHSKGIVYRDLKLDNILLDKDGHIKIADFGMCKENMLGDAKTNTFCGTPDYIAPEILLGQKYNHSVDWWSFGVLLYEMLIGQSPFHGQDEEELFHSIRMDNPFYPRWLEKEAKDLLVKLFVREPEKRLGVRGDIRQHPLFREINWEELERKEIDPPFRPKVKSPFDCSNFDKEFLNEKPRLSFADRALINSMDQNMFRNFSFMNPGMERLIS

SMILES: CN1C(=O)C2=C(C1=O)c1cn(c3ncccc13)CCOCCOCCn1cc2c2ccccc21
inhibition [1]: 51%

SMILES: O=C1NC(=O)C2=C1c1cn(c3ncccc13)CCOCCOCCn1cc2c2cccnc21
pIC50 [2]: < 5.00

SMILES: CN1C(=O)C2=C(C1=O)c1cn(c3ccccc13)CCOCCOCCOCCn1cc2c2ccccc21
inhibition [1]: 54%

SMILES: O=C1NC(=O)C2=C1c1cn(c3ncccc13)CCOCCOCCOCCOCCOCCn1cc2c2cccnc21
pIC50 [2]: < 5.00

Other lines, results leading:

pIC50 [2]: 5.56
SMILES: O=C1NC(=O)C2=C1c1cn(c3ccccc13)CCOCCOCCn1cc2c2ccccc21

pIC50 [3]: 5.35 | pIC50 [4]: 5.45 | pIC50 [5]: < 5.00 | pIC50 [2]: 5.87 | pIC50 [6]: 5.61 | pIC50 [7]: 7.34 | IC50 (CaM kinase II): > 10 µM | pIC50 [8]: 6.17 | pIC50 [9]: < 5.00 | pIC50 [10]: 6.08
SMILES: O=C1NC(=O)C2=C1c1cn(c3ccccc13)CCOCCOCCOCCn1cc2c2cccnc21 [INDOLYLYLMALEIMIDE 1]

pIC50 [2]: 5.48
SMILES: O=C1NC(=O)C2=C1c1cn(c3ccccc13)CCOCCOCCOCCOCCn1cc2c2ccccc21

pIC50 [2]: 5.57
SMILES: O=C1NC(=O)C2=C1c1cn(c3ccccc13)CCOCCOCCn1cc2c2cccnc21

pIC50 [2]: 5.29
SMILES: O=C1NC(=O)C2=C1c1cn(c3ccccc13)CCOCCOCCOCCOCCOCCn1cc2c2ccccc21

pIC50 [3]: 5.90 | pIC50 [4]: 5.84 | pIC50 [5]: < 5.00 | pIC50 [2]: 5.92 | pIC50 [6]: 6.00 | pIC50 [7]: 8.22 | pIC50 [8]: 7.07 | pIC50 [9]: < 5.00 | pIC50 [10]: 7.19
SMILES: O=C1NC(=O)C2=C1c1cn(c3ccccc13)CCOCCOCCOCCn1cc2c2ccccc21 [INDOLYLYLMALEIMIDE 2]
